Series [1] concerns AR+/ER−/PR− breast cancer. The settings on record: cited from earlier work.
The subject of series [2] is MDA-MB-453, HCC1428 and MCF-7 cells. As to the kind of experiment: Apoptosis analysis by flow cytometry. It counts as cell-based, human. To be noted: 10 µM, 3-day treatment. The essentials:
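MDA-MB-453, HCC1428 and MCF-7 cells were treated for 72 h with a concentration range of test compound, with AR antagonist comparators at 10 µM. For the time course, MDA-MB-453 and HCC1428 cells received 1 µM. Cells were washed in cold PBS, stained with an apoptosis detection kit and analysed by flow cytometry for percent live and apoptotic cells. Data are mean ± SEM, n=3.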
(A flow cytometer gives signals particle by particle.)

Series [3] relates to MDA-MB-453 xenograft tumor. Briefly: Antitumor efficacy in MDA-MB-453 xenograft tumor model. The format is in vivo, mice. To be noted: enzalutamide 50 mg/kg IP dose. A digest of the protocol:
(§1)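 Male CB.17 SCID mice were implanted s.c. with 5 × 10^6 MDA-MB-453 cells in 5 mg/ml Matrigel. At a mean tumour volume of 100 mm3, mice were randomised by tumour size. Test compound or vehicle (20% PEG400 + 6% Cremophor EL + 74% PBS) was given i.p. daily. Tumours and body weights were measured twice weekly, with volume = length × width²/2. Data are mean ± SEM, n=8.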

The nature of series [4]: Animal weight and signs of toxicity in efficacy experiment. The settings on record: entire efficacy experiment, MDA-MB-453 xenograft mice. It counts as in vivo. The essentials: as §1
Series [5] has as its system metastatic AR+, TNBCs. To be noted: phase 2, metastatic AR+ TNBC; cited from earlier work.
Series [6] concerns 5 AR+ breast cancer cell lines. Briefly: Cell growth inhibition, WST-8 assay, statements for the whole panel. It counts as cell-based, human. To be noted: concentrations up to 10 µM, 5 AR+ cell lines. (In general: Tetrazolium dyes change colour on reduction, which living cells bring about.)
Series [7] has as its system MDA-MB-453, HCC1428 and MCF-7 cells. Briefly: Cell cycle analysis by flow cytometry. It counts as cell-based, human. The settings on record: 10 µM, 72 h. A digest of the protocol: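 MDA-MB-453, HCC1428 and MCF-7 cells were treated for 72 h with a concentration range of test compound (AR antagonist comparators at 10 µM), or with 1 µM over a time course. Cells were fixed in 70% ethanol overnight at 4 °C, stained with propidium iodide plus 0.2 mg/ml RNase A for 30 min at room temperature, and cell-cycle distribution was measured by flow cytometry. Data are mean ± SEM.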

Series [8] relates to caspase-8, −9, −3, and −7 and PARP. Briefly: Cleavage of caspases and PARP, Western blot. It counts as cell-based, human. The settings on record: 1 or 10 µM, MDA-MB-453 and HCC1428, 48 h. A digest of the protocol: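 MDA-MB-453 and HCC1428 cells were exposed to a concentration range of test compound for 48 h. Cells were lysed in RIPA with protease and phosphatase inhibitors for 30 min on ice. Lysates were run on SDS-PAGE and transferred to PVDF. Membranes were blocked in 5% milk in TBST, probed with primary antibodies for cleaved caspases and PARP overnight at 4 °C and with HRP secondary, then developed by ECL.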
(In general: A western blot detects proteins with antibodies after separation by electrophoresis.)

Series [9] deals with AR protein. It counts as cell-based, human. To be noted: MDA-MB-453 cells, combination with ARD-61 for 24 h.

As to `CC(O)(CS(=O)(=O)c1ccc(F)cc1)C(=O)Nc1ccc(C#N)c(C(F)(F)F)c1` (stereo not shown) [Bicalutamide], in [1], the “Clinical benefit ratio (CBR)” value is 19% and the Toxicity result is given as “minimal toxicity”.
As for `CNC(=O)c1ccc(N2C(=S)N(c3ccc(C#N)c(C(F)(F)F)c3)C(=O)C2(C)C)cc1F` [Enzalutamide], the Apoptosis induction result in series [2] is given as “minimal apoptosis”. Also, in series [3], the Antitumor activity result is “very similar with that of ARD-61 at 25 mg/kg”. Moreover, the “Animal weight loss or other signs of toxicity” value in series [4] is recorded as “No animal weight loss or other signs of toxicity”. For the same compound, the Progression-free survival entry in series [5] was “significant improvement”. The “Inhibition of cell growth” value in series [6] is given as “minimal activity”. For the same compound, in [7], the “Effect on cell cycle (G2/M arrest)” value is “minimal effect”. For the same compound, the “Effect on cleavage of caspase-8, −9, −3, −7 and PARP” value in series [8] was “minimal effect”.
With `C[C@]1(O)CC[C@H]2[C@@H]3CCC4=CC(=O)CCC4=C3C=C[C@@]21C` [R1881, metribolone], the “Effect on AR depletion induced by ARD-61” value in series [9] is “effectively block”.
